This is a sample that favours compounds with a hit; in the whole collection about 6.4% have one here.
HUVEC prolif 384: inhibitors of HUVEC proliferation, primary screen, cell-based, 384-well; CellTiter-Glo luminescence, 72 h; active compounds read low; viability, % at 10 µM (by protocol); hit rate 1.1% among 86,000; AID 648, 2007;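 active = viability at or below 30%; inactive = viability above 30%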
Fibroblast inh: antiproliferative effect on LL 47 fibroblasts – human, LL 47 cells, CellTiter-Glo luminescence, primary screen; hit rate 1.1% among 85,000; viability, % at 10 µM; LL 47 human lung fibroblast viability, ATP luminescence; active compounds read low; AID 719, 2007;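 active = viability at or below 50% in the single dose screen; inactive = viability above 50%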;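 also: compound exposure lasted 72 h before the ATP readout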
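Material: human lung fibroblast line LL 47, low passage; Evaluation: viability percentage against median untreated-cell control; Buffer or medium: 15% FBS in IMEM; Incubation: 72 h compound exposure at 37 °C after overnight plating; Dosing: 0.1% DMSO in all compound wells; Measured by: CellTiter-Glo luminescence.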
tolC growth inh: growth inhibitors of E. coli tolC mutant, primary screen, strain BW25113 ΔtolC::kan, 384-well; OD615; growth inhibition, % at 10 µM (by protocol); hit rate 2.2% among 65,000; AID 573, 2007;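 active = growth inhibition at or above a cutoff equal to the mean over every tested compound plus 3 SD, cut at about 60% in these data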;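 also: growth measured after 20 h incubation at 37 °C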
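Signal: optical density read at 615 nm; Assay system: E. coli ΔtolC::kan strain BW25113; Times: 20 h incubation with compound, 37 °C; Dosing: 10 µM final, single dose.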
H69AR growth 86K: proliferation blockers of H69AR lung cancer cells, primary screen, cell-based, human, 86K library; H69AR lung tumor viability, ATP luminescence, 72 h; active compounds read low; viability, % at 10 µM; hit rate 6% among 85,000;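 active = viability at or below 40%; inactive = viability above 40%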;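 also: multidrug resistant small cell line overexpressing MRP-1 efflux transporter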
E coli WT exp: growth inhibitors of wild-type E. coli, primary screen, strain BW25113, expanded library, OD600; OD600 absorbance; growth inhibition, % at 100 µM; hit rate 0.15% among 98,000;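 active = growth inhibition above about 50% at one test dose, limit read from the data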;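 also: growth measured after 20 h incubation at 37 °C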
Jurkat viability: cytotoxicity toward Jurkat T cells, primary screen, cytotoxicity control, cell-based, Jurkat E6.1, 60K MLSMR library; Jurkat E6.1 viability, ATP luminescence, 48 h; inhibition, % at 4 µM; hit rate 1.2% among 56,000; AID 463, 2006;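 active = inhibition above the mean inhibition of all tested compounds plus 3 SD, cut at about 28% in these data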
Hits are given with their value; - = inactive; . = no result shown.

SMILES	HUVEC prolif 384	Fibroblast inh	tolC growth inh	H69AR growth 86K	E coli WT exp	Jurkat viability
O=C(Cc1ccc(Br)cc1)N1CCN(c2ccccc2O)CC1	.	.	.	.	-	.
O=C(c1cn(CC(=O)N2CCCCC2)c2ccccc12)C1CC1	-	-	-	-	-	-
CC(C)(C)C(=O)[C@@H]1[C@@H]2C(=O)N(Cc3ccccc3)C(=O)[C@@H]2[C@H]2c3ccccc3C=CN12	-	-	.	34	-	.
N=c1c2c(-c3ccccc3)c(-c3ccccc3)n(Cc3ccccc3)c2ncn1CCCn1ccnc1	2.3	2.4	-	-0.2	-	.
Cc1ccc(C)c(Cn2c(=O)n(CCCC(=O)NCc3ccco3)c(=O)c3ccccc32)c1	-	-	-	36	.	-
COc1ccc(CN=C(C)c2c(C(F)(F)F)[nH]n(-c3nc4ccccc4s3)c2=O)cc1	22	-	.	13	-	.
CC(C)Oc1cc(O)c2c(=O)c(-c3ccc(O)cc3)coc2c1	-	-	-	11	-	99
CCCCN(CCCC)c1nc2ccccc2nc1NS(=O)(=O)c1ccc(NC(C)=O)cc1	-	-	.	11.9	-	.
COc1ccc(N2C(=O)CCC(C(=O)N3CCOCC3)C2c2ccc(F)cc2)cc1 (stereo not drawn)	.	.	-	.	-	.
COc1ccc([N+](=O)[O-])cc1COc1cc(C)cc2oc(=O)cc(-c3ccccc3)c12	.	.	.	.	-	.
COc1cc2c(cc1NC(=O)CSc1ccc(C)cc1)oc1ccccc12	.	.	.	.	-	.
COc1ccccc1C(=O)NNC1=C(C(=O)C(F)(F)F)CCC1	.	.	.	.	-	.
CCCCOc1ccc(-c2ncc(Cl)cn2)cc1	-	-	-	-	-	-
COc1ccc(NC(=O)N2CCCC(c3nc(-c4ccc(C(C)C)cc4)no3)C2)cc1 (stereo not drawn)	-	-	62	-	-	-
COc1cc2c(cc1NC(=O)CN1CCN(S(=O)(=O)c3ccccc3F)CC1)oc1ccccc12	-	-	.	39.6	-	.
O=C(Cc1ccccc1)Nc1nc(-c2cccs2)cs1	-	-	-	-	-	-
Cc1cc(NCCCn2ccnc2)n2nc(C)c(-c3ccc(Cl)cc3)c2n1	2.3	14.9	.	1.1	-	.
CC1CC=C2C(C#N)=C(N)C(C#N)(C#N)C(c3cccs3)C2C1 (stereo not drawn)	-	-	-	32	-	.
Cc1cc(C)c2cc(C(O)c3nnnn3Cc3ccccc3)c(=O)[nH]c2c1 (stereo not drawn)	-	-	-	-	-	-
Cc1ccc(C(=O)Nc2nc3ccc(S(C)(=O)=O)cc3s2)s1	-	-	-	38	-	-
CCOc1cccc(C(=O)Nc2cccc(-c3nnc(-c4ccccc4)o3)c2)c1	-	-	-	14.8	-	-
Nc1ccc(C(=O)N2CCCC2)cc1	-	-	.	-	.	.
O=S(=O)(/N=C(\Sc1ccc(Cl)cc1)c1ccccc1)c1ccccc1	-	-	.	38.7	-	.
Cc1c(C(=O)Nc2ccccc2N2CCOCC2)sc2nc3n(c(=O)c12)CCC3	-	-	-	-	.	.
Cc1nn(-c2ccccc2)c2[nH]c(=O)c(CNCCN3CCOCC3)cc12	-	-	-	-	-	-
SMILES	HUVEC prolif 384	Fibroblast inh	tolC growth inh	H69AR growth 86K	E coli WT exp	Jurkat viability
O=C(CSc1nc(-c2ccco2)cc(C(F)(F)F)n1)Nc1cccnc1	-	-	-	21	-	-
O=C(CN(Cc1cccs1)C(=O)CSc1nnc(COc2ccccc2)o1)NC1CCCCC1	-	-	.	40	.	.
Cc1ccc(NC(=O)C(C)c2ccc(-c3ccccc3)c(F)c2)cc1 (stereo not drawn)	.	.	.	.	-	.
Cc1ccc2c(c1)c1c(n2CC(O)Cn2nc(C)c(Br)c2C)CCCC1 (stereo not drawn)	-	-	.	-	-	.
c1ccc2[nH]c(CSc3ncnc4c3oc3ccccc34)nc2c1	-	-	-	-	-	-
O=C(CC1N=C2c3ccccc3N=C(SCc3ccc(F)cc3)N2C1=O)NCc1ccco1 (stereo not drawn)	-	-	-	38	-	-
Cc1cc(NC(=O)c2ccc(S(=O)(=O)N3CCCC3)cc2)nc2c1c(=O)oc1ccccc12	-	-	-	18.4	-	.
Cc1nc(N2CCN(Cc3nc4ccccc4[nH]3)CC2)c2oc3ccccc3c2n1	-	-	-	36	-	.
O=C(CNC(=O)c1ccco1)OCc1cccc(Cl)c1	-	-	-	-	-	-
O=C(c1ccco1)N1CCN(CC(O)Cn2c3ccccc3c3ccccc32)CC1 (stereo not drawn)	-	-	-	-	-	.
O=C1Nc2ccc(Br)cc2C1=Nc1ccc(-c2nnc3n2CCCCC3)cc1	-	-	.	-	-	.
O=C(OCn1ncc(Br)c(Br)c1=O)c1ccccc1Cl	2.6	2.7	.	1.2	-	.
CC1=C(C#N)c2nc(N)c(C#N)c(C)c2/C1=C\c1ccc(C)cc1	4.3	3.3	.	-	-	.
Brc1ccc(NCc2cccc3ccccc23)nc1	-	-	.	-	-	.
CC(=O)n1cc(/C=N/NC(=O)c2sc(C)nc2C)c2ccccc21	-	-	.	22	-	.
c1ccc2c(-n3cccn3)cccc2c1	-	-	-	-	-	-
CCOC(=O)c1cnc(SCc2nc(N)nc(Nc3ccccc3OC)n2)nc1N	-	-	.	-	-	.
O=C(C1Cc2ccccc2CN1S(=O)(=O)c1cccs1)N1CCCCCC1 (stereo not drawn)	.	.	-	.	-	-
CCn1cc(C(=O)O)c(=O)c2cc3c(cc21)OCO3	.	.	100.0	.	.	.
O=S(=O)(Nc1nnc(-c2ccccc2)s1)c1ccc(Cl)cc1	-	-	87	-	-	-
CCOc1ccc(N2C(=O)CC(Sc3ncccn3)C2=O)cc1 (stereo not drawn)	-	-	-	-	-	-
CC1CC1C(=O)OCC(=O)NCc1ccccc1Cl (stereo not drawn)	-	-	-	29	-	-
[O-][n+]1onc2c3cc(-c4ccccc4)nnc3ccc21	-	-	.	17	-	.
c1ccc2c3c([nH]c2c1)-c1[nH]ncc1CC3	-	-	-	-	-	-
Cc1ccc(Cl)cc1NC(=O)CC(O)(C(F)(F)F)C(F)(F)F	-	-	99	4.5	-	-
CCn1cnc2c1c(=O)n(CC(=O)Nc1ccc3c(c1)OC(F)(F)O3)c(=O)n2Cc1ccccc1	-	-	.	32	-	.
CCn1c2ccccc2c2cc(/C(C)=N/O)ccc21	.	.	.	.	-	.
O=C(Nc1nc2ccc(S(=O)(=O)N3CCCCC3)cc2s1)C1CCCO1 (stereo not drawn)	-	-	-	-	-	-
Cc1cc(C(=O)Nc2ccc(N3CCOCC3)cc2)c2ccccc2n1	-	-	-	-	-	-
Cc1cccc2cc(CN(C(=O)c3cnccn3)C3CCCCC3)c(Cl)nc12	.	.	.	.	-	.

Bioassay records from PubChem BioAssay.
